This is a sample that favours compounds with a hit; in the whole collection about 4.6% have one here.
OX1R antag-1: OX1R (HCRTR1) antagonists, primary screen, fluorescence, CHO/OX1R cells, Fluo-8 calcium, orexin A; Fluo-8 calcium fluorescence; inhibition, % at 5 µM; actives 0.43% (n = 330,000);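 active = inhibition above its plate's threshold, mean inhibition of all tested compounds on the plate plus 3 SD, cut at about 37% in these data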
CHO parental Ca: ATP-evoked calcium signal inhibitors, parental CHO, primary screen, counter-screen for OX1R antagonist project, cell-based, fluorescence, Fluo-8 calcium dye; parental CHO-K1, ATP-induced calcium, Fluo-8 fluorescence; inhibition, % at 5.6 µM; actives 0.63% (n = 330,000); AID 463079, 2010;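 active = inhibition above that plate's mean sample inhibition plus 3 SD, cut at about 26% in these data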
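Assay system: parental CHO cells; Read-out basis: percent inhibition of ATP-evoked calcium rise, normalized to controls; Benchmarks: ATP and no-ATP DMSO wells; Compound dosing: single nominal dose of 5.6 µM per compound; Signal: Fluo-8 calcium dye fluorescence; Also added: ATP as calcium-mobilizing challenge; Repeats: singlicate.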
GPR7 antagonist: GPR7 receptor antagonists, primary screen, cell-based, fluorescence, single concentration. Neuropeptides B/W receptor type 1 (Homo sapiens), P48145. GPR7-expressing cells, fluorescence antagonist assay. inhibition, % at 4.4 µM. actives 1.1% (n = 290,000). AID 1861, 2009; in the data active = inhibition above about 16%, passing the limit was not always enough;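 note: cells stimulated with the agonist NPW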
TAAR1 antag: human TAAR1 antagonists, primary screen, Fluo-8 calcium fluorescence, CHO RD-HGA16 cells. Trace amine-associated receptor 1 (Homo sapiens), Q96RJ0. antagonist. inhibition, % at 3 µM. actives 1.5% (n = 360,000);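 active = inhibition above a per-plate cutoff, the mean inhibition of test compounds on that plate plus 3 SD, cut at about 49% in these data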
Target sequence (Q96RJ0 whole entry, looked up): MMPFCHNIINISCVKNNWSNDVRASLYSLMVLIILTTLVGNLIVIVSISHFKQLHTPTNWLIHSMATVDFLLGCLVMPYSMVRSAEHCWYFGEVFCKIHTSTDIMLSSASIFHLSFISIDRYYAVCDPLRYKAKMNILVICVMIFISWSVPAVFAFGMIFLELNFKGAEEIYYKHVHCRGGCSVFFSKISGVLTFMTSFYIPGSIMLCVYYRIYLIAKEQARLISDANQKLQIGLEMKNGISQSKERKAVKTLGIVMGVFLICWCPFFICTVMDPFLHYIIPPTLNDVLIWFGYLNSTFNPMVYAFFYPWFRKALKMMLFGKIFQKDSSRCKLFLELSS
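Test system – hTAAR1-expressing CHO RD-HGA16 cells, Gα16-coupled · Reagent – β-PEA at EC80 concentration, post-compound challenge · Compound dosing – 3 µM, single point · Timing – 140 s kinetic read after compound, 140 s after agonist · Detection – Fluo-8 intracellular calcium dye fluorescence, real-time kinetic reads · Control set – DMSO and EC80 PEA controls · Repeats – n of 1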
TAAR1 ag: human TAAR1 agonists, primary screen, Fluo-8 calcium fluorescence, CHO RD-HGA16 cells; Trace amine-associated receptor 1 (Homo sapiens), Q96RJ0; vehicle wells 0%, saturating PEA agonist 100%; activation, % at 3 µM; actives 0.99% (n = 360,000);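 active = activation above the mean activation of all test compounds in the run plus 3 SD, cut at about 38% in these data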
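test system = CHO RD-HGA16 cells carrying human TAAR1 plus Gα16 | schedule = 17-24 h seeding, 75 min 37 °C dye, 30 min RT | compound dosing = 3 µM single concentration | control set = DMSO and PEA EC100 | replicates = n 1 | signal = Fluo-8 fluorescence, 5 s baseline then 140 s kinetic read | measure = percent activation vs PEA EC100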
OX1R antag-2: antagonists of human orexin 1 receptor (OX1R); OX1R-expressing cells, FRET antagonist read-out; inhibition, % at 6.6 µM; actives 1.8% (n = 330,000); in the data active = inhibition mostly above about 38%, no sharp cut-off; inactive = mostly below about 40%
TAAR1 ag confirm: human TAAR1 agonists, retest of hits, confirmation, Fluo-8 calcium fluorescence, CHO RD-HGA16 cells; activation, % at 3 µM; shares compounds with TAAR1 ag; actives 82% (n = 2,400); scaled: DMSO 0%, maximal phenethylamine 100%; AID 651783, 2012;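 active = activation above a cutoff set at the run's mean compound activation plus 3 SD, cut at about 39% in these data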
Ga16 nonsel ag: nonselective calcium mobilization agonists, CHO-Ga16 cells, counter-screen for hTAAR1 agonist project, cell-based, fluorescence, CHO-Ga16 parental line | activation, % at 3 µM | actives 50% (n = 2,400) | Fluo-8 calcium fluorescence; normalized to maximal ATP response, DMSO zero | shares compounds with TAAR1 ag | AID 651787, 2012;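 active = activation above the run cutoff, the mean activation over all tested wells plus 3 SD, cut at about 12% in these data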
TAAR1 desens: TAAR1 desensitization by agonist hits, confirmation, counter-screen for TAAR1 agonist project, cell-based, fluorescence, tachyphylaxis; shares compounds with TAAR1 ag; CHO RD-HGA16 hTAAR1, Fluo-8 calcium, beta-PEA response inhibition; inhibition, % at 3 µM; actives 46% (n = 2,400);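 active = inhibition above the run cutoff, the mean inhibition of all test compounds plus 3 SD, cut at about 49% in these data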;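 note: beta-PEA stimulus applied at its EC80; loss of beta-PEA calcium signal after compound pretreatment read as receptor desensitization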
Ga16 nonsel ant: inhibition of ATP-evoked calcium response in CHO-Ga16 cells, counter-screen for TAAR1 agonist project, cell-based, fluorescence | AID 651952, 2012 | actives 39% (n = 2,400) | shares compounds with TAAR1 ag | CHO-Ga16 ATP-induced calcium, Fluo-8 fluorescence | inhibition, % at 3 µM;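 active = inhibition above the plate's mean compound inhibition plus 3 SD, computed per plate, cut at about 22% in these data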
A number is an active result; – = inactive; · = no result shown.

SMILES	OX1R antag-1	CHO parental Ca	GPR7 antagonist	TAAR1 antag	TAAR1 ag	OX1R antag-2	TAAR1 ag confirm	Ga16 nonsel ag	TAAR1 desens	Ga16 nonsel ant
O=C(COc1cccc(F)c1)NNC(=O)Cc1ccc(Br)cc1	–	–	·	–	–	–	·	·	·	·
O=C(O)c1ccc(/C=N/Nc2ccc(F)cc2F)cc1	–	–	–	–	88	–	44	21	–	–
CCOC(=O)c1ccc(N2CN(CCc3ccccc3)CNC2=S)cc1	–	–	–	·	·	–	·	–	·	–
CSc1ccccc1OCc1cc(C(=O)NCCC2=CCCCC2)no1	–	–	–	–	55	–	38	–	89	58
COc1ccccc1C(=O)NNC(=S)NC(=O)c1sc2ccccc2c1Cl	–	–	–	80	145	–	140	118	106	94
CCCn1c(N)c(C(=O)CSc2ncnc3sccc23)c(=O)n(C)c1=O	·	·	·	–	–	·	·	·	·	·
Cc1cccc(NC2=NCC(=O)N2CCc2ccccc2)c1	–	–	–	51	86	–	106	–	85	–
O=C(NCCOCCNC(=O)OCc1ccccc1)OCc1ccccc1	–	–	–	–	–	–	·	·	·	·
N#CC1=C(c2ccc(-c3ccccc3)cc2)COC1=O	–	–	–	–	–	–	·	·	·	·
COc1cccc(NC(=O)CCC(=O)Nc2cccc(OC)c2)c1	–	–	–	–	–	–	·	·	·	·
COC(=O)c1ccc(NC(=O)COc2ccc3c(c2)OCO3)cc1	–	–	–	–	–	–	·	·	·	·
CCOc1cccc(-c2c(C(=O)N/N=C(\C)c3cccs3)nnn2-c2nonc2N)c1	–	–	–	88.2	132.0	–	134.1	98.1	96.6	69.8
Nc1nonc1-n1nnc(C(=O)N/N=C/c2ccccc2Cl)c1-c1ccccc1	–	–	–	–	–	–	·	·	·	·
O=C(NCCc1ccccc1)C1CC(=O)N(CCc2ccccc2)C1 (centres undefined)	–	–	–	–	44	–	68	–	–	–
Cc1cc(C)nc(NS(=O)(=O)c2ccc(NC(=O)C3(c4ccc([N+](=O)[O-])cc4)CCCC3)cc2)n1	–	–	–	–	63	–	102	39	64	36
OC(c1ccccc1)(C1CCCCC1)C(CN1CCOCC1)c1ccccc1 (centres undefined)	–	–	–	–	52	–	59	33	–	–
CC(=O)Nc1ccc2ccccc2c1	–	–	–	·	·	–	·	·	·	·
COc1ccccc1C(=O)NC(=S)NNC(=O)c1sc2ccccc2c1Cl	–	–	–	74	117	–	166	124	106	87
Cc1ccc(C)c(N2CN(CCC3=CCCCC3)CNC2=S)c1	–	–	–	–	59	–	53	–	59	–
